# Assays:
# [1] = biological target: T1, C-C chemokine receptor type 4 (Homo sapiens, UniProt P51679); assay: Antagonist activity at human CCR4 expressed in rat chem-5 cells assessed as inhibition of CCL22-induced calcium flux measured at 2.5 secs time interval for 45 secs by calcium 6 dye-based FLIPR assay; format: functional, cell-based
# T1 sequence (P51679 whole entry): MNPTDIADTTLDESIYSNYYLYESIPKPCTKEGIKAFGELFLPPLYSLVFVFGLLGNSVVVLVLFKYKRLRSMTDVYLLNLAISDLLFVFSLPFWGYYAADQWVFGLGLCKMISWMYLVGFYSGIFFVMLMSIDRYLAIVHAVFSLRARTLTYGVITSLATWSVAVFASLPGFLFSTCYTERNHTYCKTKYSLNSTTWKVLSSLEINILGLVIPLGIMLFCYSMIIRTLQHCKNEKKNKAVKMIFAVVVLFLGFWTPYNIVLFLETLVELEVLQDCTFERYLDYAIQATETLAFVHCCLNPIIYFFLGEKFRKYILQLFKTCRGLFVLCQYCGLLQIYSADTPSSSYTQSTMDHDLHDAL
# Method in brief: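 Primary calcium flux assay for CCR4 antagonism, run in the absence of serum.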
# [2] = Metabolic stability in human hepatocytes assessed as parent compound remaining at 1 uM after 60 mins by LC-MS/MS analysis; format: ADME, cell-based, Hepatocyte; conditions: read-out: Stability
# Method in brief: (§1)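 Hepatocytes (human or rat). Compound incubated for 60 min; value is % parent remaining.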
# [3] = Oral bioavailability in rat at 2 mg/kg; format: ADME, organism-based; conditions: in vivo
# Method in brief: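 Rat in vivo PK. Oral dose of 2 mg/kg; %F derived.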
# [4] = Clearance in rat at 0.5 mg/kg, iv; format: ADME, organism-based; conditions: in vivo
# Method in brief: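 Rat in vivo PK. Single IV dose of 0.5 mg/kg; clearance in mL/min/kg.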
# [5] = Metabolic stability in rat hepatocytes assessed as parent compound remaining at 1 uM after 60 mins by LC-MS/MS analysis; format: ADME, cell-based, Hepatocyte; conditions: read-out: Stability; method in brief: as §1
# Cytochrome P450 2C19 = Cytochrome P450 2C19 (Homo sapiens, UniProt P33261); assay: Inhibition of CYP2C19 in human liver microsomes using S-mephenytoin as substrate incubated for 20 mins in presence of NADPH by LC-MS/MS analysis; format: ADME
# Cytochrome P450 2C19, sequence (P33261 whole entry): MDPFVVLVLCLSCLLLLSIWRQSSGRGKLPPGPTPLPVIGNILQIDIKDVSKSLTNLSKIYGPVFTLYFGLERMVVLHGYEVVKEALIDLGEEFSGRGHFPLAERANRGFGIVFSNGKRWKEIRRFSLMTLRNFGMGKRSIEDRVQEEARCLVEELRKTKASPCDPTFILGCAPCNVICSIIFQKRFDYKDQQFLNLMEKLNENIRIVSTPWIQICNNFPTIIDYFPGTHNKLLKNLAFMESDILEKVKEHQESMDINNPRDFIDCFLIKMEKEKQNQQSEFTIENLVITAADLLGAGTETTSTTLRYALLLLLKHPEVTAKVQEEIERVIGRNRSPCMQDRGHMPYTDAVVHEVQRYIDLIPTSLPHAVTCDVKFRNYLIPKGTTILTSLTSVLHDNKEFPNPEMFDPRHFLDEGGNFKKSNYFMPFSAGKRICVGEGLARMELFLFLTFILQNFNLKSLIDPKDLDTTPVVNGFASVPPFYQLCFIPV
# Cytochrome P450 2C9 = Cytochrome P450 2C9 (Homo sapiens, UniProt P11712); assay: Inhibition of CYP2C9 in human liver microsomes using diclofenac sodium salt as substrate incubated for 20 mins in presence of NADPH by LC-MS/MS analysis; format: ADME
# Cytochrome P450 2C9, sequence (P11712 whole entry): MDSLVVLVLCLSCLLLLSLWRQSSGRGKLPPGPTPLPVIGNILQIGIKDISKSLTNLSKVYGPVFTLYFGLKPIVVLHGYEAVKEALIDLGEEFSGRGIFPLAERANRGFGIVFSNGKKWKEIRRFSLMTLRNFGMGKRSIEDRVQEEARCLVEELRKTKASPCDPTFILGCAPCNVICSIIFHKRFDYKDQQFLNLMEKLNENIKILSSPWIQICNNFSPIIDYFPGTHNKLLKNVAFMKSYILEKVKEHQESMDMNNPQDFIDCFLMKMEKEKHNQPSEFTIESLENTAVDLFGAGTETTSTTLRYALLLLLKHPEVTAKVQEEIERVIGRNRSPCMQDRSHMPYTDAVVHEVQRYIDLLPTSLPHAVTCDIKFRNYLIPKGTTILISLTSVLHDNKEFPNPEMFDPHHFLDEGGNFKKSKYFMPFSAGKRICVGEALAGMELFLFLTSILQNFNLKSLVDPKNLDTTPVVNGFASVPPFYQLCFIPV
# Cytochrome P450 2D6 = Cytochrome P450 2D6 (Homo sapiens, UniProt P10635); assay: Inhibition of CYP2D6 in human liver microsomes using bufuralol hydrochloride salt as substrate incubated for 20 mins in presence of NADPH by LC-MS/MS analysis; format: ADME
# Cytochrome P450 2D6, sequence (P10635 whole entry): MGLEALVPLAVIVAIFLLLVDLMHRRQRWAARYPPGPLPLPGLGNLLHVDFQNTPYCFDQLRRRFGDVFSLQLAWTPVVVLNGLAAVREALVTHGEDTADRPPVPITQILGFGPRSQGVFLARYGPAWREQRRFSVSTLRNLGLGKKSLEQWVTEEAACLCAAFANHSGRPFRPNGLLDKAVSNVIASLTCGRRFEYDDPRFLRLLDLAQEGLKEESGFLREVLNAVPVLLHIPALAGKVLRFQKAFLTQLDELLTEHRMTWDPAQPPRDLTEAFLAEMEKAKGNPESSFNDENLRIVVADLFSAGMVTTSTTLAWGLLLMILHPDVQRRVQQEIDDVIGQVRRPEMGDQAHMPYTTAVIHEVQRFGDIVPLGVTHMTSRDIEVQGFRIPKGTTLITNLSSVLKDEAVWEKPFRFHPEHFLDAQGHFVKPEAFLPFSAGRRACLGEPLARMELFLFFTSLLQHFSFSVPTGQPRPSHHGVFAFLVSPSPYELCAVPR
# Cytochrome P450 = assay: Induction of CYP450 (unknown origin); format: ADME, protein assay; conditions: human
# Cytochrome P450 1A2 = Cytochrome P450 1A2 (Homo sapiens, UniProt P05177); assay: Inhibition of CYP1A2 in human liver microsomes using phenacetin as substrate incubated for 20 mins in presence of NADPH by LC-MS/MS analysis; format: ADME
# Cytochrome P450 1A2, sequence (P05177 whole entry): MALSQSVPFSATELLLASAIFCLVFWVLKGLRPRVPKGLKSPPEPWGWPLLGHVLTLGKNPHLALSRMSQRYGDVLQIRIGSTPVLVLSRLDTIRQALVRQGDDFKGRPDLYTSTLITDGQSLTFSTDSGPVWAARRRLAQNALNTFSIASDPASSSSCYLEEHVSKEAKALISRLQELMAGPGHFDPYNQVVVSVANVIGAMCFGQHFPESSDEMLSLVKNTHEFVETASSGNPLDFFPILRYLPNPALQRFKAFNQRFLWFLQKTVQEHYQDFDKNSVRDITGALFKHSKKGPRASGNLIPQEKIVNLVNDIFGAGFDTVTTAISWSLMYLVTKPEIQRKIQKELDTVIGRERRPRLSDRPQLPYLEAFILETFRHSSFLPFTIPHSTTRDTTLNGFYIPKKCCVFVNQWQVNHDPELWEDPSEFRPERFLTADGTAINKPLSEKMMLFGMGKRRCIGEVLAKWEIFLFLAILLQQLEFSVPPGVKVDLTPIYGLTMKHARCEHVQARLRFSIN
# CYP3A4 = CYP3A4 (Homo sapiens, UniProt P08684); assay: Ratio of IC50 for time-dependent inhibition of CYP3A4 in human liver microsomes using midazolam hydrochloride as substrate in presence of NADPH to IC50 for time-dependent inhibition of CYP3A4 in human liver microsomes using midazolam hydrochloride as substrate absence of NADPH; conditions: probe midazolam hydrochloride, read-out: Ratio IC50
# CYP3A4, sequence (P08684 whole entry): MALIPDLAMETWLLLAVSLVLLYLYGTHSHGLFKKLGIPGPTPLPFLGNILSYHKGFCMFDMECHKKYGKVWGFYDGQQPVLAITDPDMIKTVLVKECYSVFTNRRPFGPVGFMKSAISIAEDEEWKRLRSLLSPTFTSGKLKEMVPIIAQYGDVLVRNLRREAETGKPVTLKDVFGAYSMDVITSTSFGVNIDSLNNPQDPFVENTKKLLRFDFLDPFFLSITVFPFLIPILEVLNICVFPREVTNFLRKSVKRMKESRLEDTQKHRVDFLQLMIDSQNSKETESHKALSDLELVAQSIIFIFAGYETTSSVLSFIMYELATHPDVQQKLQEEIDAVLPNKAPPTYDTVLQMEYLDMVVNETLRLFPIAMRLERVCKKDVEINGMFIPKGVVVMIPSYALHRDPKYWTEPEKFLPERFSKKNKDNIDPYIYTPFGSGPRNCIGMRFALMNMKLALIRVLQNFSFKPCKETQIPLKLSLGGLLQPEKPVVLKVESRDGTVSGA
# Cytochrome P450 3A4 = Cytochrome P450 3A4 (Homo sapiens, UniProt P08684); assay: Inhibition of CYP3A4 in human liver microsomes using midazolam hydrochloride as substrate incubated for 20 mins in presence of NADPH by LC-MS/MS analysis; format: ADME
# Cytochrome P450 3A4, sequence (P08684 whole entry): as above
Structure (SMILES),IC50 [1] [nM],also measured
Cc1nn([C@H](C)c2ccc(Cl)cc2Cl)c2nc(N3CC([C@H]4CCCN(CCCC(=O)O)C4)C3)cnc12,69,
Cc1nn([C@H](C)c2ccc(Cl)cc2Cl)c2nc(N3CC([C@H]4CCCN(CCCO)C4)C3)cnc12,37,
C[C@H](c1ccc(Cl)cc1Cl)n1nc(C#N)c2ncc(N3CC([C@H]4CCCN(Cc5cnc[nH]5)C4)C3)nc21,21,
CCOC(=O)CN1CCCC(C2CN(c3cnc4c(C)nn([C@H](C)c5ccc(Cl)cc5Cl)c4n3)C2)C1 (stereo partly drawn),596,
C[C@H](c1ccc(Cl)cc1Cl)n1nc(C#N)c2ncc(N3CC([C@H]4CCCN(CC(=O)O)C4)C3)nc21,36,
Cc1nn([C@H](C)c2ccc(Cl)cc2Cl)c2nc(N3CC(CN(C)C)C3)cnc12,1370,
CCN1CCC(C2CN(c3cnc4c(C)nn([C@H](C)c5ccc(Cl)cc5Cl)c4n3)C2)CC1,> 5000,
Cc1nn([C@H](C)c2ccc(Cl)cc2Cl)c2nc(N3CC([C@H]4CCCN(CCS(C)(=O)=O)C4)C3)cnc12,77,
C[C@H](c1ccc(Cl)cc1Cl)n1nc(C(N)=O)c2ncc(N3CC([C@H]4CCCN(CCO)C4)C3)nc21,8,"remaining at 1 h, 1 µM [2]: 95%; bioavailability [3]: 0%; clearance [4]: 191 mL/min/kg; remaining at 1 h, 1 µM [5]: 95%"
Cc1nn([C@H](C)c2ccc(Cl)cc2Cl)c2nc(N3CC([C@H]4CCCN(CCC(F)(F)F)C4)C3)cnc12,505,
C[C@H](c1ccc(Cl)cc1Cl)n1nc(C(=O)O)c2ncc(N3CC([C@H]4CCCN(CCO)C4)C3)nc21,> 5000,
C[C@H](c1ccc(Cl)cc1Cl)n1nc(C#N)c2ncc(N3CC([C@H]4CCCN(CCC#N)C4)C3)nc21,28,
Cc1nn([C@H](C)c2ccc(Cl)cc2Cl)c2nc(N3CC([C@H]4CCCN(CCC(=O)O)C4)C3)cnc12,91,
CNC(=O)c1nn([C@H](C)c2ccc(Cl)cc2Cl)c2nc(N3CC([C@H]4CCCN(CCO)C4)C3)cnc12,25,
Cc1nn([C@H](C)c2ccc(Cl)cc2Cl)c2nc(N3CC([C@H]4CCCN(CCS(N)(=O)=O)C4)C3)cnc12,84,
Cc1nn([C@H](C)c2ccc(Cl)cc2Cl)c2nc(N3CC([C@H]4CCCN(CCCS(C)(=O)=O)C4)C3)cnc12,22,
Cc1nn([C@H](C)c2ccc(Cl)cc2Cl)c2nc(N3CC([C@H]4CCCN(CCNC(=O)C(C)C)C4)C3)cnc12,18,
Cc1nn([C@H](C)c2ccc(Cl)cc2Cl)c2nc(N3CC([C@H]4CCCN(CCNS(C)(=O)=O)C4)C3)cnc12,29,"remaining at 1 h, 1 µM [2]: 85%; bioavailability [3]: 11%; clearance [4]: 41.6 mL/min/kg; remaining at 1 h, 1 µM [5]: 53%"
Cc1nn([C@H](C)c2ccc(Cl)cc2Cl)c2nc(N3CC(N4CCCCC4)C3)cnc12,> 5000,
C[C@H](c1ccc(Cl)cc1Cl)n1nc(C(=O)N(C)C)c2ncc(N3CC([C@H]4CCCN(CCO)C4)C3)nc21,9,
Cc1nn([C@H](C)c2ccc(Cl)cc2Cl)c2nc(N3CC(C4CCCN(CCS(N)(=O)=O)C4)C3)cnc12 (stereo partly drawn),121,
CC(=O)NCCN1CCC[C@H](C2CN(c3cnc4c(C)nn([C@H](C)c5ccc(Cl)cc5Cl)c4n3)C2)C1,6,"remaining at 1 h, 1 µM [2]: 94%; bioavailability [3]: 13%; clearance [4]: 11 mL/min/kg; remaining at 1 h, 1 µM [5]: 68%"
Cc1nn([C@H](C)c2ccc(Cl)cc2Cl)c2nc(N3CC([C@H]4CCCN(CCC(N)=O)C4)C3)cnc12,42,
Cc1nn([C@H](C)c2ccc(Cl)cc2Cl)c2nc(N3CC([C@H]4CCCN(CCO)C4)C3)cnc12,24,"IC50 (Cytochrome P450 2C19): > 40000 nM; IC50 (Cytochrome P450 2C9): > 40000 nM; IC50 (Cytochrome P450 2D6): > 40000 nM; remaining at 1 h, 1 µM [2]: 87%; Activity (Cytochrome P450): Not Active; bioavailability [3]: 61%; IC50 (Cytochrome P450 1A2): > 40000 nM; IC50 shift (CYP3A4): 2.6; IC50 (Cytochrome P450 3A4): > 40000 nM; clearance [4]: 32.3 mL/min/kg; remaining at 1 h, 1 µM [5]: 62%"
C[C@H](c1ccc(Cl)cc1Cl)n1nc(C#N)c2ncc(N3CC([C@H]4CCCN(CCC(F)(F)F)C4)C3)nc21,370,
C[C@H](c1ccc(Cl)cc1Cl)n1nc(C#N)c2ncc(N3CC([C@H]4CCCN(CCC(=O)O)C4)C3)nc21,47,
Cc1nn([C@H](C)c2ccc(Cl)cc2Cl)c2nc(N3CC([C@H]4CCCN(CCNS(=O)(=O)C(C)C)C4)C3)cnc12,31,
C[C@H](c1ccc(Cl)cc1Cl)n1nc(C#N)c2ncc(N3CC([C@H]4CCCN(CC#N)C4)C3)nc21,1470,
COC(=O)NCCN1CCC[C@H](C2CN(c3cnc4c(C)nn([C@H](C)c5ccc(Cl)cc5Cl)c4n3)C2)C1,23,
Cc1nn([C@H](C)c2ccc(Cl)cc2Cl)c2nc(N3CC([C@@H]4CCCN(CCS(N)(=O)=O)C4)C3)cnc12,455,
